Test results taken from ChEMBL document CHEMBL3627607, “A Novel Pyrazolopyridine with in Vivo Activity in Plasmodium berghei- and Plasmodium falciparum-Infected Mouse Models from Structure-Activity Relationship Studies around the Core of Recently Identified Antimalarial Imidazopyridazines” (J Med Chem, 2015).

Columns and labels:
Liver microsome [1] = test: Metabolic stability of the compound in rat liver microsomes assessed as compound remaining at 0.1 uM after 30 mins by LC-MS/MS analysis; format: ADME; settings: 0.5 h
Plasmodium falciparum [2] = test: Antiplasmodial activity against multidrug resistant Plasmodium falciparum K1 infected in human erythrocytes after 48 hrs by [3H]-hypoxanthine incorporation assay; format: functional, organism-based
[3] = AUC (0 to 23 hrs) in Plasmodium falciparum 3D7 infected in non-myelodepleted NOD-SCID IL2Rgammanull mouse engrafted with human erythrocytes at 10 mg/kg, po; format: ADME, organism-based; parameters: dose 10 mg/kg, time < 23 hr, route oral; settings: in vivo
Procedure, shortened: (§1)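 Engrafted NSG (scid IL2Rgc null) mice infected with P. falciparum were given one oral dose per day for four days. Blood was sampled to measure parent and its sulfone metabolite.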

[4] = Tmax in Plasmodium falciparum 3D7 infected in non-myelodepleted NOD-SCID IL2Rgammanull mouse engrafted with human erythrocytes at 10 mg/kg, po; format: ADME, organism-based; settings: in vivo
Procedure, shortened: (§2)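 Humanized NSG mice infected with P. falciparum received one oral dose per day for 4 consecutive days. Blood was sampled for exposure, with levels of both parent and its main active metabolite measured. Tmax was taken from the blood concentration–time profile after oral dosing.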

[5] = Tmax in Plasmodium falciparum 3D7 infected in non-myelodepleted NOD-SCID IL2Rgammanull mouse engrafted with human erythrocytes at 1.5 mg/kg, po; format: ADME, organism-based; settings: in vivo; procedure, shortened: as §2
Blood [6] = test: Drug level in mouse blood at 50 mg/kg, po after 24 hrs; format: ADME, organism-based; settings: in vivo, 24 h, BLD = below limit of detection
Procedure, shortened: (§3)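 Snapshot whole-blood levels of parent and its sulfone metabolite at 1, 4 and 24 h after the first 50 mg/kg oral dose. Samples came from the P. berghei-infected efficacy mice, dosed in HPMC suspension vehicle.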

[7] = Drug level in mouse blood at 50 mg/kg, po after 4 hrs; format: ADME, organism-based; settings: read-out: Drug uptake; procedure, shortened: as §3
[8] = Cmax in Plasmodium falciparum 3D7 infected in non-myelodepleted NOD-SCID IL2Rgammanull mouse engrafted with human erythrocytes at 1.5 mg/kg, po; format: ADME, organism-based; parameters: dose 1.5 mg/kg, route oral; settings: in vivo; procedure, shortened: as §1
Blood [9] = test: Drug level in rat blood treated with 5-(3-(Cyclopropylsulfonyl)phenyl)-3-(4-(methylsulfinyl)-phenyl)pyrazolo[1,5-a]pyridine at 20 mg/kg, po and 5 mg/kg, iv by LC-MS/MS analysis; format: ADME, organism-based; settings: in vivo
Procedure, shortened: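 Metabolites identified by LC-ESI-MS/MS in blood samples from the rat PK study (oral and intravenous dosing).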

[10] = Oral bioavailability in rat at 10 mg/kg; format: ADME, organism-based; settings: in vivo
Liver microsome [11] = test: Drug level in rat liver microsomes treated with 5-(3-(Cyclopropylsulfonyl)phenyl)-3-(4-(methylsulfinyl)-phenyl)pyrazolo[1,5-a]pyridine at 10 uM after 1 hr by LC-MS/MS analysis; format: ADME
Procedure, shortened: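 Metabolites identified by LC-ESI-MS/MS after in vitro incubation with rat liver microsomes.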

[12] = Tmax in Plasmodium falciparum 3D7 infected in non-myelodepleted NOD-SCID IL2Rgammanull mouse engrafted with human erythrocytes at 30 mg/kg, po; format: ADME, organism-based; settings: in vivo; procedure, shortened: as §2
[13] = Cmax in Plasmodium falciparum 3D7 infected in non-myelodepleted NOD-SCID IL2Rgammanull mouse engrafted with human erythrocytes at 30 mg/kg, po; format: ADME, organism-based; parameters: dose 30 mg/kg, route oral; settings: in vivo; procedure, shortened: as §1
[14] = AUC (0 to 23 hrs) in Plasmodium falciparum 3D7 infected in non-myelodepleted NOD-SCID IL2Rgammanull mouse engrafted with human erythrocytes at 30 mg/kg, po; format: ADME, organism-based; parameters: dose 30 mg/kg, time < 23 hr, route oral; settings: in vivo; procedure, shortened: as §1
[15] = Plasma clearance in rat at 3 mg/kg, iv; format: ADME, organism-based
[16] = Drug level in mouse blood at 50 mg/kg, po after 1 hr; format: ADME, organism-based; settings: read-out: Drug uptake; procedure, shortened: as §3
[17] = AUC (0 to 23 hrs) in Plasmodium falciparum 3D7 infected in non-myelodepleted NOD-SCID IL2Rgammanull mouse engrafted with human erythrocytes at 0.5 mg/kg, po; format: ADME, organism-based; parameters: time < 23 hr, dose 0.5 mg/kg, route oral; settings: in vivo; procedure, shortened: as §1
[18] = Cmax in Plasmodium falciparum 3D7 infected in non-myelodepleted NOD-SCID IL2Rgammanull mouse engrafted with human erythrocytes at 0.5 mg/kg, po; format: ADME, organism-based; parameters: dose 0.5 mg/kg, route oral; settings: in vivo; procedure, shortened: as §1
[19] = Metabolic stability of the compound in mouse liver microsomes assessed as compound remaining at 0.1 uM after 30 mins by LC-MS/MS analysis; format: ADME; settings: 0.5 h
Plasmodium falciparum [20] = test: Antiplasmodial activity against drug sensitive Plasmodium falciparum NF54 infected in human erythrocytes after 48 hrs by [3H]-hypoxanthine incorporation assay; format: functional, organism-based
Plasmodium berghei [21] = test: Antiplasmodial activity against Plasmodium berghei ANKA expressing GFP infected in mouse assessed as reduction of parasitemia level at 50 mg/kg, po qd for 4 days measured on day 4 post last dose by flow cytometric analysis relative to control; format: functional; parameters: scale not given: the % may be the effect or the level left
Procedure, shortened: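 Mice (n = 3) infected with GFP-transfected P. berghei ANKA. Test agents were suspended in HPMC vehicle (0.5% w/v hydroxypropylmethylcellulose, 0.5% v/v benzyl alcohol, 0.4% v/v Tween 80, 0.9% w/v NaCl in water). Dosed orally at 4, 24, 48 and 72 h post-infection. Parasitemia read by flow cytometry on day 4 (96 h), detection limit 0.1%. Activity = control-minus-treated mean % parasitemia, relative to control.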

[22] = Half life in rat at 10 mg/kg, po; format: ADME, organism-based; settings: in vivo
[23] = Half life in rat at 3 mg/kg, iv; format: ADME, organism-based; settings: in vivo
[24] = Cmax in Plasmodium falciparum 3D7 infected in non-myelodepleted NOD-SCID IL2Rgammanull mouse engrafted with human erythrocytes at 0.1 mg/kg, po; format: ADME, organism-based; parameters: dose 0.1 mg/kg, route oral; settings: in vivo; procedure, shortened: as §1
Liver microsome [25] = test: Metabolic stability of the compound in human liver microsomes assessed as compound remaining at 0.1 uM after 30 mins by LC-MS/MS analysis; format: ADME; settings: 0.5 h
[26] = Tmax in Plasmodium falciparum 3D7 infected in non-myelodepleted NOD-SCID IL2Rgammanull mouse engrafted with human erythrocytes at 0.5 mg/kg, po; format: ADME, organism-based; settings: in vivo; procedure, shortened: as §2
[27] = Tmax in Plasmodium falciparum 3D7 infected in non-myelodepleted NOD-SCID IL2Rgammanull mouse engrafted with human erythrocytes at 0.1 mg/kg, po; format: ADME, organism-based; settings: in vivo; procedure, shortened: as §1
[28] = AUC (0 to 23 hrs) in Plasmodium falciparum 3D7 infected in non-myelodepleted NOD-SCID IL2Rgammanull mouse engrafted with human erythrocytes at 1.5 mg/kg, po; format: ADME, organism-based; parameters: time < 23 hr, dose 1.5 mg/kg, route oral; settings: in vivo; procedure, shortened: as §1
Plasmodium berghei [29] = test: Antiplasmodial activity against Plasmodium berghei ANKA expressing GFP infected in mouse assessed as means survival days at 50 mg/kg, po qd for 4 days; format: functional
Procedure, shortened: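 Mice (n = 3) infected with GFP-transfected P. berghei ANKA. Compounds dissolved or suspended in HPMC vehicle (0.5% w/v hydroxypropylmethylcellulose, 0.5% v/v benzyl alcohol, 0.4% v/v Tween 80, 0.9% w/v NaCl in water). Dosed orally 4, 24, 48 and 72 h after infection. Parasitemia read by flow cytometry (detection limit 0.1%). Survival recorded as mean survival time in days.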

[30] = Volume of distribution in rat at 3 mg/kg, iv; format: ADME, organism-based; settings: in vivo
Plasmodium berghei [31] = test: Antiplasmodial activity against sporozoite stage of Plasmodium berghei expressing luciferase infected in human HepG2-A16-CD81EGFP cells preincubated with cells for 18 hrs followed by protozoal infection measured after 48 hrs by bioluminescence assay; format: functional, organism-based
Procedure, shortened: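 HepG2 cells were pretreated 18 h with compound, then infected with freshly dissected luciferase-expressing P. berghei sporozoites. After a further 48 h with compound, viability of exoerythrocytic forms and of HepG2 host cells was read by bioluminescence.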

[32] = Cmax in Plasmodium falciparum 3D7 infected in non-myelodepleted NOD-SCID IL2Rgammanull mouse engrafted with human erythrocytes at 10 mg/kg, po; format: ADME, organism-based; parameters: dose 10 mg/kg, route oral; settings: in vivo; procedure, shortened: as §1
[33] = AUC (0 to 8 hrs) in Plasmodium falciparum 3D7 infected in non-myelodepleted NOD-SCID IL2Rgammanull mouse engrafted with human erythrocytes at 0.1 mg/kg, po; format: ADME, organism-based; parameters: time < 8 hr, dose 0.1 mg/kg, route oral; settings: in vivo; procedure, shortened: as §1

For `CS(=O)(=O)c1ccc(-c2cnn3ccc(-c4cccc(S(=O)(=O)C5CC5)c4)cc23)cc1`, the Stability (Liver microsome [1]) was “Stable”, the IC50 (Plasmodium falciparum [2]) was 2.4 nM and the AUC(0-t) at 23 h [3] was 24800 ng·h/mL. The Tmax [4] was 4 h, the Tmax [5] was 2 h and the Drug uptake (Blood [6]) was “BLD”. The concentration at 4 h [7] was 1060 nM, the Cmax [8] was 467 ng/mL and the Drug metabolism (Blood [9]) was “metabolite_detected”. For the same compound, the bioavailability [10] was 61%, the Drug metabolism (Liver microsome [11]) was “metabolite_detected” and the Tmax [12] was 8 h. For the same compound, the Cmax [13] was 7430 ng/mL, the AUC(0-t) at 23 h [14] was 78300 ng·h/mL and the clearance [15] was 3.5 mL/min/kg. For the same compound, the concentration at 1 h [16] was 697 nM, the AUC(0-t) at 23 h [17] was 1010 ng·h/mL and the Cmax [18] was 106 ng/mL. The Stability [19] was “Stable”, the IC50 (Plasmodium falciparum [20]) was 2.7 nM and the Activity (Plasmodium berghei [21]) was 71%. For the same compound, the half-life [22] was 5.7 h, the half-life [23] was 2.7 h and the Cmax [24] was 25 ng/mL. The Stability (Liver microsome [25]) was “Stable”, the Tmax [26] was 2 h and the Tmax [27] was 2 h. It also gave an AUC(0-t) at 23 h [28] of 3200 ng·h/mL, an MSD (Plasmodium berghei [29]) of 7 days and a Vd [30] of 0.8 L/kg. The IC50 (Plasmodium berghei [31]) was 20 nM, the Cmax [32] was 2600 ng/mL and the AUC(0-t) at 8 h [33] was 139 ng·h/mL.
